FGF22 binding: binders of recombinant human FGF22 by thermal shift; Q9HCT0; SYPRO orange fluorescence; percent of sucrose octasulfate shift, DMSO zero; activity (Tm shift, normalised), % at 9.99 µM; 340,000 compounds, 1.5% hits; AID 651658;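 active means mean Tm shift, scaled 0 neutral to 100 positive control, at about 1.3% or above, every replicate too, limit read from the data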
Target sequence (Q9HCT0 whole entry, looked up): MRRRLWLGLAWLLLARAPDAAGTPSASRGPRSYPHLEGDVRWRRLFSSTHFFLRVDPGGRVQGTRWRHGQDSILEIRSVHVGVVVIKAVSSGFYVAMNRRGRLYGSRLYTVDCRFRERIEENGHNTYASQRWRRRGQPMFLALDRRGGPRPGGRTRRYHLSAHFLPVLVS
FN deposition inh: fibronectin deposition inhibition; AH1F fibroblasts, Alexa488-fibronectin deposition fluorescence, overnight; inhibition, % at 12.6 µM; 350,000 compounds, 0.086% hits; AID 743247;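 active means mean inhibition across replicates of 30% or more, regardless of how many single replicates reach that level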
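Material – AH1F fibroblast monolayer, labelled fibronectin deposition · Reagent – labelled fibronectin 24 nM · Timing – 1 h adhesion, overnight exposure · Measured by – fluorescence at 485 nm excitation, 525 nm emission · Read-out – inhibition of fibronectin deposition signal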
E-selectin induc: induces E-selectin expression in human endothelial cells; P16581; HUVEC E-selectin immunofluorescence imaging; normalized: neutral wells 0, TNF-alpha wells 100; activation, % at 7.58 µM; 260,000 compounds, 0.37% hits;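 active means mean E-selectin-positive cell signal at least 10% of the positive control, reached in at least 60% of replicates, without over 20% cell loss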
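assay system = HUVEC, human umbilical vein endothelial cells | input = 3,000 HUVEC seeded per well | medium = EGM-2 growth medium on 0.1% gelatin-coated wells | dosing = one compound dose added by pin transfer | signal = immunofluorescence imaging | read-out basis = % PE-positive cells | control set = TNF-alpha, DMSO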
SIRT5 inh: sirtuin-5 (human) deacylase inhibition. Purified SirT5, succinyl-peptide AMC, trypsin-coupled fluorescence. 330,000 compounds, 1.1% hits. inhibition, % at 15 µM. Q9NXA8; in the data active means inhibition above about 15%
Target sequence (Q9NXA8 whole entry, looked up): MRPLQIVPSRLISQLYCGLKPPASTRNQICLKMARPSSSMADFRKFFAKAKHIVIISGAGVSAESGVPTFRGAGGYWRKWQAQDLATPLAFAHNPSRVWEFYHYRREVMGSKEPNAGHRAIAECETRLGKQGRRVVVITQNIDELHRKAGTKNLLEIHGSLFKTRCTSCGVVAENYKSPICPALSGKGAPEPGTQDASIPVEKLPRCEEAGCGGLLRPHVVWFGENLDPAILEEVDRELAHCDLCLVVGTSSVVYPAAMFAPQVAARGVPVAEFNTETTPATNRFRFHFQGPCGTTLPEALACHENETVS
Ecoli rRNA inh: inhibits bacterial ribosomal RNA function over humanized ribosomes; E. coli WT GFP vs humanized-ribosome RFP mutants, fluorescence, 24 h; active compounds read low; DMSO median 0, no signal -100; GFP signal change (wild-type ribosome), % (test concentration not listed); 350,000 compounds, 1.6% hits; AID 720706;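 active means significant combined selectivity score with lowered wild-type GFP, culture density cut under 30%, mutant RFP and density less affected; inactive means any of these conditions unmet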
C2C12 statin: suppression of simvastatin myotoxicity | AID 602340 | rescue of ATP level, % at 7.49 µM | 330,000 compounds, 0.78% hits | C2C12 myotubes + simvastatin, ATP luminescence, 48 h; scaled: DMSO 0, geranylgeraniol control 100;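 active means mean ATP rescue above about 67%, or every replicate alone reaching that limit, limit read from the data, passing the limit was not always enough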;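 further: myotubes were challenged with 10 µM simvastatin during compound exposure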
Numbers stand for hits; – = inactive; · = not tested or not shown; ! = a repeat was not active. This is a sample that favours compounds with a hit; in the whole collection about 4% have one here.

SMILES	FGF22 binding	FN deposition inh	E-selectin induc	SIRT5 inh	Ecoli rRNA inh	C2C12 statin
C=CC[C@@H](CC(=O)OC(C)(C)C)C(=O)OC[C@@H]1CCCN1C(=O)[C@@H](CC=C)CC(=O)N[C@@H](CO)Cc1ccccc1	–	–	–	25	–	–
Nc1ccc(N=Nc2ccc(O)cc2)c(N)n1	–	–	–	·	-16	·
COc1ccc(C(=O)O)nc1C	–	–	–	17	–	–
CC(C)NC(=O)N(C)C[C@@H]1OCCCC[C@H](C)Oc2ccc(NC(=O)CCC(F)(F)F)cc2C(=O)N([C@H](C)CO)C[C@H]1C	·	–	–	·	–	·
COc1ccc(C=O)cc1CSc1nnc(COc2cccc3cccnc23)o1	·	·	·	·	·	138
O=C(COC(=O)/C=C/c1cccc(Cl)c1)NCCC1=CCCCC1	·	–	·	·	·	·
O=C(O)CNS(=O)(=O)c1ccc(F)cc1	·	–	·	·	·	–
COc1ccc(S(=O)(=O)CCC(=O)NC2CCCCC2)cc1	·	·	·	·	·	87.2
C[C@@H]1CN([C@H](C)CO)C(=O)c2cc(NC(=O)Nc3ccc(F)cc3)ccc2O[C@@H]1CN(C)S(=O)(=O)c1cccs1	–	·	–	–	–	–
CS(=O)(=O)N(CC(=O)N/N=C/c1cccs1)c1cccc(Cl)c1Cl	·	·	·	·	·	118.6
COC(=O)c1ccc(C2CC(=O)NC3=C2C(=O)CCC3)cc1 (configuration not stated)	·	·	·	·	·	114
CCCCCCN1C[C@@H](n2cc(C3CC3)nn2)[C@H](O)C[C@@H]1c1ccccc1	–	–	–	–	–	–
O=C(Nc1ccc2nc3n(c(=O)c2c1)CCCCC3)c1cc([N+](=O)[O-])ccc1F	–	–	·	–	–	–
CC(C)NC(=O)N[C@@H]1C=C[C@H](CC(=O)N2CCCCC2)O[C@@H]1CO	–	–	–	–	–	–
Cc1noc(C)c1S(=O)(=O)N(C)C[C@H]1Oc2ccc(NS(=O)(=O)c3cn(C)cn3)cc2C(=O)N([C@H](C)CO)C[C@H]1C	–	·	–	–	–	–
COc1cccc(S(=O)(=O)N(C)C[C@H]2Oc3cc(C4=CCCCC4)ccc3S(=O)(=O)N([C@H](C)CO)C[C@@H]2C)c1	–	·	–	–	–	–
CCN1[C@@H]2Cn3c(ccc(-c4cccc(F)c4)c3=O)[C@H]1[C@@H](C(=O)NCC1CC1)[C@@H]2CO	–	·	–	–	–	–
Cc1ccccc1CN1CCN(C(=O)c2cccc3ccccc23)CC1	–	–	·	–	-22	–
COCC(=O)N1[C@H](CO)[C@H](c2ccc(-c3ccccc3)cc2)C12CN(C(C)=O)C2	–	–	–	–	–	·
COc1ccc(S(=O)(=O)Nc2ccc3c(c2)C(=O)N([C@@H](C)CO)C[C@H](C)[C@@H](CN(C)C(=O)Nc2ccc(F)cc2)OCCCC[C@@H](C)O3)cc1	–	·	–	16.1	–	–
O=C(C[C@@H]1C=C[C@H](NS(=O)(=O)c2ccc(F)cc2)[C@H](CO)O1)N1CCN(c2ccccc2)CC1	–	·	–	–	–	–
C[C@H]1CCCCO[C@H](CN(C)C(=O)CCCN(C)C)[C@@H](C)CN([C@@H](C)CO)C(=O)c2cc(N(C)C)ccc2O1	–	·	–	–	–	–
COCC(=O)N1[C@@H](CO)[C@H](c2ccccc2)C12CN(C(=O)c1cccnc1)C2	·	·	·	·	–	·
CC(C)(C)[S@](=O)N1Cc2cc(C(=O)O)nc(-c3cccc(-c4cccc(F)c4)c3)c2[C@@H]1CCO	·	–	–	–	–	·
C[C@@H]1CCCCO[C@H](CN(C)CC2CCCCC2)[C@H](C)CN([C@H](C)CO)C(=O)c2cc(NS(=O)(=O)c3cn(C)cn3)ccc2O1	–	·	–	–	–	–
SMILES	FGF22 binding	FN deposition inh	E-selectin induc	SIRT5 inh	Ecoli rRNA inh	C2C12 statin
O=C1NC[C@H](CCCCN2C[C@H](Cc3ccc(O)cc3)N(CCc3ccccc3)C(=O)C2=O)N(CC2CCCCC2)C1=O	–	–	–	·	-27	·
Cc1noc(C)c1S(=O)(=O)Nc1ccc2c(c1)CC(=O)N([C@H](C)CO)C[C@@H](C)[C@@H](CN(C)S(C)(=O)=O)O2	–	·	–	·	–	–
COc1cc(C(F)(F)F)c(C(=O)N(C)Cc2ccc(Cl)c(Cl)c2)cn1	–	–	–	–	-22	·
CCc1nc(Cl)c(C#N)c2c1CCCC2	–	–	–	–	–	–
O=C(NC[C@@H]1[C@@H](c2ccccc2)[C@@H](CO)N1C(=O)Cc1ccncc1)C1CCC1	–	–	–	–	–	–
Cc1ccc(-c2csc3ncnc(Oc4cccc5ccc(C)nc45)c23)cc1	43.9	–	·	–	·	·
CN(C)S(=O)(=O)c1cccc(NC(=O)c2cc3c(cc2Cl)N2CCCCCC2=NS3(=O)=O)c1	–	–	–	–	–	·
CCOc1cc(NCc2ccccc2)c2ncn(C(C)C)c2c1	–	–	–	–	–	–
Cc1cccc(CCNC(=O)c2oc3c(C)c(C)ccc3c2C)n1	–	–	–	–	–	–
O=C(N/N=C/c1ccc(OCc2ccccc2)cc1)c1ccncc1	–	–	–	–	·	–
Cc1cc(OCC(=O)N(C)Cc2ccccc2)ccc1Cl	–	–	–	–	-29.9	–
CC(=O)N1CCC2(CC1)C/C(=N\NC(=S)Nc1ccccc1F)c1cc(O)ccc1O2	–	–	·	–	–	·
C[C@@H]1CN([C@H](C)CO)C(=O)c2cc(NC(=O)CCN3CCOCC3)ccc2O[C@H]1CN(C)Cc1ccc2c(c1)OCO2	–	–	–	–	–	–
Nc1nc2ccc(Cl)cc2[nH]1	43.2	–	–	·	–	–
CC(=O)n1nc(-c2ccccc2)nc1NCc1ccc(N(C)C)cc1	–	–	–	–	-24.6	–
CCOC(=O)N1CCN(C(=O)c2oc3ccc(S(=O)(=O)N4CCOCC4)cc3c2C)CC1	·	–	·	·	·	95
CN(C)Cc1c(O)ccc2c(-c3ccccc3)cc(=O)oc12	43	·	·	–	–	·
Cc1cccc(-c2ccc([C@H]3[C@H]4CN(S(=O)(=O)c5cccc(C)c5)CCCCN4[C@H]3CO)cc2)c1	18.5	·	–	–	–	·
CCN(CC)CCN(C(=O)Cn1nnc(-c2ccc(C)o2)n1)C(C(=O)NC(C)(C)C)c1cccs1 (configuration not stated)	–	–	127.6	–	–	·
COc1ccc(CN=C2NN=C(c3cccc(OC)c3)CS2)cc1	43.2	–	–	–	–	·
O=C(CC1(c2ccc(Cl)cc2)C2CC3CC(C2)CC1C3)NCCO (configuration not stated)	–	–	–	–	-42	·
